Data from article PMC11062432 (The Plant Cell, 2023).
pKd: −log10 of the molar value. Values belong to the substance of their own block, whether it stands above or below them. Bridge positions count the residues as written; N and C are the ends. Ends that are not written are not given here.

Key:
[1] = target: 6xHis-ZmRALF1 (predicted mature peptide, pET53-DEST, refolded) (maize (Zea mays)); assay: MST
[2] = target: 6xHis-ZmRALF2 (predicted mature peptide, pET53-DEST, refolded) (maize (Zea mays)); assay: MST
root growth = settings: overexpression or application of the peptide; ref Matos et al. 2008; Li et al. 2022; cited from earlier work
[3] = test system: plasma membrane H^+-ATPase2; settings: roots; ref Haruta et al. 2014; cited from earlier work
[4] = target: 6xHis-ZmRALF3 (predicted mature peptide, pET53-DEST, refolded) (maize (Zea mays)); assay: MST
ANX2 = assay: Pull-down assay, ANX2 ectodomain; assay type: binding, Arabidopsis thaliana; settings: Flag-tagged ectodomain, His-tagged ZmRALFs
Summary of the method: (§1)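 FLAG-tagged Arabidopsis receptor ectodomains (from earlier work) were mixed with maize RALF mature peptides. The peptides were TrxA-His fusions expressed in E. coli BL21 (1 mm IPTG, 30 °C, 3–4 h), Ni-NTA-purified and desalted. The mix sat in 20 mm Tris pH 7.5, 1% CA630, rotating at 4 °C for 2 h. Ni-NTA beads were then added for 2 h more, followed by 5 washes. Read-out: SDS-PAGE and Western blot, anti-His and anti-FLAG.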

ANX1 = assay: Pull-down assay, ANX1 ectodomain; assay type: binding, Arabidopsis thaliana; settings: Flag-tagged ectodomain, His-tagged ZmRALFs
Summary of the method: as §1

BUPS1 = assay: Pull-down assay, BUPS1 ectodomain; assay type: binding, Arabidopsis thaliana; settings: Flag-tagged ectodomain, His-tagged ZmRALFs
Summary of the method: as §1

ZmPEX2 = assay: Pull-down assay, LRR domain of ZmPEX2; assay type: binding, Zea mays; settings: MBP-tagged N-terminal LRR domain of ZmPEX2, ZmRALFs
Summary of the method: (§2)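 MBP-tagged maize partners were expressed in E. coli BL21 (0.1–0.5 mm IPTG, 30 °C, 3–4 h), amylose-purified, eluted with maltose and desalted. Partners: LLGs without signal peptide, PEX2 N-terminal LRR domain, PEX4. Each was incubated with His-tagged maize RALFs in 20 mm Tris pH 7.5, 1% CA630 at 4 °C for 2 h, then Ni-NTA pull-down for 2 h and 5 washes. Read-out: SDS-PAGE and Western blot, anti-His and anti-MBP.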

ZmLLG1 = assay: Pull-down assay, ZmLLG1; assay type: binding, Zea mays; settings: MBP-tagged LLG, His-tagged RALFs
Summary of the method: as §2

BUPS2 = assay: Pull-down assay, BUPS2 ectodomain; assay type: binding, Arabidopsis thaliana; settings: Flag-tagged ectodomain, His-tagged ZmRALFs
Summary of the method: as §1

ZmPEX4 = assay: Pull-down assay, full-length ZmPEX4; assay type: binding, Zea mays; settings: MBP-tagged full-length ZmPEX4, ZmRALFs
Summary of the method: as §2

ZmLLG2 = assay: Pull-down assay, ZmLLG2; assay type: binding, Zea mays; settings: MBP-tagged LLG, His-tagged RALFs
Summary of the method: as §2

CrRLK1Ls = assay: Interaction of RALFs with CrRLK1Ls, overall; assay type: binding; settings: discussion summary

pKd [1]: 5.72 | pKd [2]: 6.26
Substance: ZmFERL9 ectodomain as used in MST (tag not told: MBP or GST construct) (domain or fragment)

Substance: AtRALF1: Clade IA Arabidopsis RALF (ATTKYISYQSLKRNSVPCSRRGASYYNCQNGAQANPYSRGCSKIARCRS; not fully specified; ends and bridges not checked; UniProt Q9SRY3 72-120, looked up)
effect on root growth (root growth): inhibited rapid root growth | effect on H^+-ATPase2 via FER [3]: inhibition of plasma membrane H^+-ATPase2 explaining extracellular alkalinization

pKd [4]: 5.76
Substance: MBP-tagged ectodomain of ZmFERL1 (domain or fragment)

Substance: MGEAKLNNVTVLLVALLLLSSGVQDAAAMPGTLNYDAIVADEPNGKNKDLYRPVANANKYTRGCEPIERCRGAR (disulfide 64-70 (inferred)) [ZmRALF5]
interaction in pull-down (ANX2): did not interact with Arabidopsis CrRLK1Ls | interaction in pull-down (ANX1): did not interact with Arabidopsis CrRLK1Ls | interaction in pull-down (BUPS1): did not interact with Arabidopsis CrRLK1Ls

Substance: MARLGAGAVLALLVAVAAVAAFLAVPASAKSGELSAMGLLAAKGGSGAGPQKCSGAVGECDVDEAEELGLSGGGLGSDDAVRRTLAQRKPTNRYISYAALRADQVPCNKRGRSYYSNCEAQKAANPYRRGCSAITRCARNMN (disulfide (positions not given here)) [ZmRALF2]
interaction in pull-down (ZmPEX2): interacted with both ZmPEX proteins | interaction in pull-down (ZmLLG1): interacted with ZmLLG1/2 | interaction in pull-down (BUPS2): interacted more strongly with ANX1/2 and BUPS1/2 compared with ZmRALF3 | interaction in pull-down (ZmPEX4): interacted with both ZmPEX proteins | interaction in pull-down (ZmLLG2): interacted with ZmLLG1/2 | interaction in pull-down (ANX2): interacted more strongly with ANX1/2 and BUPS1/2 compared with ZmRALF3 | interaction in pull-down (ANX1): interacted more strongly with ANX1/2 and BUPS1/2 compared with ZmRALF3 | interaction in pull-down (BUPS1): interacted more strongly with ANX1/2 and BUPS1/2 compared with ZmRALF3

Substance: MARLGAGAVLTLLLAVAAAAAFLAVPASAKVGDLSAVEFVAARGSSIPGQRSSKCSGAVGECGVDEEEELGLSGGGGIGAGDALRRTLAQRKPTNRYISYAALRADQVPCNKRGRSYYTNCAAQTAANPYRRGCSAITRCARSMN (disulfide (positions not given here)) [ZmRALF3]
interaction in pull-down (ZmPEX2): interacted with both ZmPEX proteins | interaction in pull-down (ZmLLG1): interacted with ZmLLG1/2 | interaction in pull-down (ZmPEX4): interacted with both ZmPEX proteins | interaction in pull-down (ZmLLG2): interacted with ZmLLG1/2

Substance: MARLALVAAVVLCLLLATGPQGAISAEGMVSFDNLISCKVLGNCDKNLGPEASRPGKPANDYTRGCNPITGCRG (disulfide (positions not given here)) [ZmRALF1]
interaction in pull-down (BUPS2): very weak interaction | interaction with CrRLK1Ls in words (CrRLK1Ls): very low (almost unspecific) binding | interaction in pull-down (ANX2): did not interact with Arabidopsis CrRLK1Ls | interaction in pull-down (ANX1): did not interact with Arabidopsis CrRLK1Ls | interaction in pull-down (BUPS1): did not interact with Arabidopsis CrRLK1Ls

pKd [1]: 5.45 | pKd [2]: 6.21
Substance: ZmFERL7 ectodomain as used in MST (tag not told: MBP or GST construct) (domain or fragment)
